Converted amounts (≈) assume the structure as drawn.
Columns and labels:
[1] = tested on: Mycolicibacterium smegmatis; experiment: Antimycobacterial activity against Mycobacterium smegmatis MC2 by agar dilution method; format: functional
Summary of the method: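 Agar dilution in Middlebrook 7H11 agar with OADC, run along NCCLS-recommended lines; M. smegmatis ATCC 14468 (MC2); MIC determined in duplicate.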

[2] = tested on: Vero; experiment: Cytotoxicity against african green monkey Vero cells after 72 hrs by MTT assay; format: cell-based; conditions: Chlorocebus sabaeus
Summary of the method: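 Mammalian Vero cells exposed to compounds at 62.5 µg/ml for 72 h; viability read by cellular conversion of MTT to formazan (Cell Titer 96 non-radioactive proliferation assay).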

[3] = tested on: Mycobacterium tuberculosis; experiment: Antimycobacterial activity against Mycobacterium tuberculosis H37Rv by agar dilution method; format: functional
Summary of the method: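 Agar dilution MIC on Middlebrook 7H11 agar with OADC, following the NCCLS-recommended approach, run in duplicate. The MDR clinical isolate was resistant to isoniazid, rifampicin, ethambutol and ofloxacin.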

[4] = target: DNA gyrase subunit B (Mycobacterium smegmatis (strain ATCC 700084 / mc(2)155), UniProt A0QNE0); experiment: Inhibition of Mycobacterium smegmatis MC2 DNA gyrase GyrB ATPase supercoiling activity; set-up: species or system Mycolicibacterium smegmatis
Summary of the method: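 Gyrase purified from M. smegmatis MC2 cells; compounds in DMSO pre-incubated with enzyme, then 400 ng relaxed pUC18 added in 35 mM Tris-HCl pH 7.5, 5 mM MgCl2, 25 mM K glutamate, 2 mM spermidine, 2 mM ATP, BSA, tRNA, 5% glycerol; 30 min; heat-stopped 65 °C 15 min; agarose gel, ethidium bromide staining; ciprofloxacin 10 µg/ml and 5% DMSO controls.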

[5] = tested on: Mus musculus; experiment: Phototoxicity in Swiss albino mouse assessed as ear thickness at 140 mg/kg, po after 4 hrs of irradiation; format: organism-based; set-up: dose 140 mg/kg, route oral; conditions: in vivo
Summary of the method: (§1)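 Female Swiss albino mice (~2 months, 20-25 g), fasted ≥18 h, single 140 mg/kg oral gavage dose; groups of 6 (compound, lomefloxacin HCl 140 mg/kg, 0.5% carboxymethylcellulose vehicle 10 ml/kg); UV irradiation 4 h (~18 J/cm²) right after dosing; both ears scored for erythema, oedema, thickness pre-dose, at end of irradiation, and ~24-96 h; thickness given as mean of both ears ± SEM.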

[6] = tested on: Mus musculus; experiment: Phototoxicity in Swiss albino mouse assessed as ear thickness at 140 mg/kg, po after 24 hrs of irradiation; format: organism-based; set-up: dose 140 mg/kg, route oral; conditions: in vivo; summary of the method: as §1
[7] = tested on: Mus musculus; experiment: Phototoxicity in Swiss albino mouse assessed as ear thickness at 140 mg/kg, po after 48 hrs of irradiation; format: organism-based; set-up: dose 140 mg/kg, route oral; conditions: in vivo; summary of the method: as §1
[8] = tested on: Mus musculus; experiment: Phototoxicity in Swiss albino mouse assessed as ear thickness at 140 mg/kg, po after 72 hrs of irradiation; format: organism-based; set-up: dose 140 mg/kg, route oral; conditions: in vivo; summary of the method: as §1
[9] = tested on: Mus musculus; experiment: Phototoxicity in Swiss albino mouse assessed as ear thickness at 140 mg/kg, po after 96 hrs of irradiation; format: organism-based; set-up: dose 140 mg/kg, route oral; conditions: in vivo; summary of the method: as §1
[10] = tested on: Mus musculus; experiment: Phototoxicity in Swiss albino mouse assessed as erythema incidence at 140 mg/kg, po after 24 hrs of irradiation; format: organism-based; set-up: dose 140 mg/kg, route oral; conditions: in vivo; summary of the method: as §1
[11] = tested on: Mus musculus; experiment: (§2) Phototoxicity in Swiss albino mouse assessed as erythema incidence at 140 mg/kg, po after 48 hrs of irradiation; format: organism-based; set-up: dose 140 mg/kg, route oral; conditions: in vivo; summary of the method: as §1
[12] = tested on: Mus musculus; experiment: as §2; format: organism-based; set-up: dose 140 mg/kg, route oral; conditions: in vivo; summary of the method: as §1; remark: listed apart in the source
[13] = tested on: Mus musculus; experiment: Phototoxicity in Swiss albino mouse assessed as erythema incidence at 140 mg/kg, po after 96 hrs of irradiation; format: organism-based; set-up: dose 140 mg/kg, route oral; conditions: in vivo; summary of the method: as §1
[14] = tested on: Mycobacterium tuberculosis; experiment: Antimycobacterial activity against Mycobacterium tuberculosis ATCC 35801 infected in CD1 mouse assessed as bacterial load in lungs at 50 mg/kg, ip after 10 days; format: functional; conditions: route intraperitoneal
Summary of the method: (§3)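 Female CD-1 mice, 6 weeks old, six per group, infected IV via caudal vein with ~10⁷ viable organisms. Intraperitoneal treatment started 10 days after inoculation and ran 10 days. At 35 days post-infection, spleens and right lungs were homogenised and serially 10-fold diluted onto 7H10 agar, incubated 4 weeks at 37 °C in ambient air. CFU compared with vehicle-treated controls.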

[15] = tested on: Mycobacterium tuberculosis; experiment: Antimycobacterial activity against Mycobacterium tuberculosis ATCC 35801 infected in CD1 mouse assessed as bacterial load in spleen at 50 mg/kg, ip after 10 days; format: functional; conditions: route intraperitoneal; summary of the method: as §3
[16] = tested on: Mus musculus; experiment: Phototoxicity in Swiss albino mouse assessed as erythema incidence at 140 mg/kg, po after 4 hrs of irradiation; format: organism-based; set-up: dose 140 mg/kg, route oral; conditions: in vivo; summary of the method: as §1

Chain of DNA gyrase subunit B (Mycobacterium smegmatis (strain ATCC 700084 / mc(2)155), UniProt A0QNE0) (A0QNE0 whole entry): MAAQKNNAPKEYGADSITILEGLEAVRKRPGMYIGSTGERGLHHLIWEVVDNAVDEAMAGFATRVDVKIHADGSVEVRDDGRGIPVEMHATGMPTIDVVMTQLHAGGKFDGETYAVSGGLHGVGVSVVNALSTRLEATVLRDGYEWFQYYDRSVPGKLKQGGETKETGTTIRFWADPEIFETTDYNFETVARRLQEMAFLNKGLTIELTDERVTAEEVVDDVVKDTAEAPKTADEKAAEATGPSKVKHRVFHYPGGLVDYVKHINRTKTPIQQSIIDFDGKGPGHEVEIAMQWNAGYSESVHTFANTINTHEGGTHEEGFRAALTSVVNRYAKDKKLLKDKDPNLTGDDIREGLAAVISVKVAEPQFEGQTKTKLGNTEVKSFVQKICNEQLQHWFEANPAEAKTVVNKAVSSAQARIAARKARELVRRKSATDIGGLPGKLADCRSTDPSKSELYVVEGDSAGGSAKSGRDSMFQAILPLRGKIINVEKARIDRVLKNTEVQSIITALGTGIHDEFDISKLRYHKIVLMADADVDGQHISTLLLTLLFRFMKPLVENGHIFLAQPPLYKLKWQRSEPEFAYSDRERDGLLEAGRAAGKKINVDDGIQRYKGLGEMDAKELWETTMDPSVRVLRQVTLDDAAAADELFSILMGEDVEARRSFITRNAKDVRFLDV

Structure (SMILES) | MIC [1] [µM] | IC50 [2] [µM] | MIC [3] [µM] | IC50 [4] [µM] | also measured
COc1c(N2CCN(C)C(c3ccccc3)C2)c(F)c([N+](=O)[O-])c2c(=O)c(C(=O)O)cn(C3CC3)c12 (centres undefined) | 6.3 (≈ 3.13 µg/mL) | 126 | 3.14 (≈ 1.56 µg/mL) | – | –
CCN(CC)C(=O)C1CCCN(c2c(F)cc3c(=O)c(C(=O)O)cn(C4CC4)c3c2OC)C1 (centres undefined) | 0.85 (≈ 0.391 µg/mL) | 136 | 1.69 (≈ 0.777 µg/mL) | > 109 | Activity [5]: 0.38 mm; Activity [6]: 0.36 mm; Activity [7]: 0.37 mm; Activity [8]: 0.39 mm; Activity [9]: 0.39 mm; Activity [10]: Non-toxic; Activity [11]: Non-toxic; Activity [12]: Non-toxic; Activity [13]: Non-toxic
COc1c(N2CCN(C(=O)c3ccco3)CC2)c(F)c([N+](=O)[O-])c2c(=O)c(C(=O)O)cn(C3CC3)c12 | 12.5 (≈ 6.25 µg/mL) | – | 6.25 (≈ 3.13 µg/mL) | – | –
COc1c(N2CCN(Cc3ccc4c(c3)OCO4)CC2)c(F)cc2c(=O)c(C(=O)O)cn(C3CC3)c12 | 3.15 (≈ 1.56 µg/mL) | 126 | 1.57 (≈ 0.778 µg/mL) | > 101 | –
COc1c(N2CCc3ccccc3C2C(=O)NC(C)(C)C)c(F)c([N+](=O)[O-])c2c(=O)c(C(=O)O)cn(C3CC3)c12 (centres undefined) | 2.82 (≈ 1.56 µg/mL) | 113 | 1.41 (≈ 0.779 µg/mL) | > 90.5 | –
COc1c(N2CCC3(CC2)OCCO3)c(F)cc2c(=O)c(C(=O)O)cn(C3CC3)c12 | 1.86 (≈ 0.778 µg/mL) | 149 | 0.93 (≈ 0.389 µg/mL) | > 119 | Activity [14]: 6.12; Activity [15]: 6.41
COc1c(N2CCN(C(c3ccccc3)c3ccc(Cl)cc3)CC2)c(F)c([N+](=O)[O-])c2c(=O)c(C(=O)O)cn(C3CC3)c12 (centres undefined) | 10.3 (≈ 6.25 µg/mL) | 103 | 1.28 (≈ 0.777 µg/mL) | – | –
COc1c(N2CCN(C(=O)C3COc4ccccc4O3)CC2)c(F)cc2c(=O)c(C(=O)O)cn(C3CC3)c12 (centres undefined) | 1.49 (≈ 0.78 µg/mL) | 119 | 1.49 (≈ 0.78 µg/mL) | 57.3 | Activity [5]: 0.31 mm; Activity [6]: 0.32 mm; Activity [7]: 0.33 mm; Activity [8]: 0.33 mm; Activity [9]: 0.32 mm; Activity [16]: Non-toxic; Activity [10]: Non-toxic; Activity [11]: Non-toxic; Activity [12]: Non-toxic; Activity [13]: Non-toxic
COc1c(N2CCN(C(=O)c3ccco3)CC2)c(F)cc2c(=O)c(C(=O)O)cn(C3CC3)c12 | 13.7 (≈ 6.25 µg/mL) | – | 13.7 (≈ 6.25 µg/mL) | – | –
COc1ccc(CC2C3=C(CCCC3)CCN2c2c(F)c(N)c3c(=O)c(C(=O)O)cn(C4CC4)c3c2OC)cc1 (centres undefined) | 5.72 (≈ 3.13 µg/mL) | 114 | 2.85 (≈ 1.56 µg/mL) | – | –
COc1c(N2CCn3cc(C(=O)O)nc3C2)c(F)c([N+](=O)[O-])c2c(=O)c(C(=O)O)cn(C3CC3)c12 | 6.42 (≈ 3.13 µg/mL) | 128 | 3.12 (≈ 1.52 µg/mL) | – | –
COc1c(N2CCC(n3c(=O)[nH]c4cc(Cl)ccc43)CC2)c(F)c([N+](=O)[O-])c2c(=O)c(C(=O)O)cn(C3CC3)c12 | 10.9 (≈ 6.25 µg/mL) | – | 5.47 (≈ 3.13 µg/mL) | – | –
COc1c(N2CCN(C(c3ccccc3)c3ccc(Cl)cc3)CC2)c(F)cc2c(=O)c(C(=O)O)cn(C3CC3)c12 (centres undefined) | 44.5 (≈ 25 µg/mL) | – | 11.1 (≈ 6.25 µg/mL) | – | –
COc1c(N2CCC(n3c(=O)[nH]c4cc(Cl)ccc43)CC2)c(F)cc2c(=O)c(C(=O)O)cn(C3CC3)c12 | 5.94 (≈ 3.13 µg/mL) | – | 5.94 (≈ 3.13 µg/mL) | – | –
COc1c(N2CCN(Cc3ccc4c(c3)OCO4)CC2)c(F)c(N)c2c(=O)c(C(=O)O)cn(C3CC3)c12 | 6.13 (≈ 3.13 µg/mL) | – | 3.06 (≈ 1.56 µg/mL) | – | –
CCN(CC)C(=O)C1CCCN(c2c(F)c([N+](=O)[O-])c3c(=O)c(C(=O)O)cn(C4CC4)c3c2OC)C1 (centres undefined) | 12.4 (≈ 6.25 µg/mL) | 124 | 1.55 (≈ 0.782 µg/mL) | – | –
COc1c(N2CCC(O)(c3ccc(Cl)cc3)CC2)c(F)c([N+](=O)[O-])c2c(=O)c(C(=O)O)cn(C3CC3)c12 | 11.8 (≈ 6.25 µg/mL) | – | 5.88 (≈ 3.13 µg/mL) | – | –
COc1ccc(CC2C3=C(CCCC3)CCN2c2c(F)cc3c(=O)c(C(=O)O)cn(C4CC4)c3c2OC)cc1 (centres undefined) | 2.93 (≈ 1.56 µg/mL) | 117 | 1.46 (≈ 0.778 µg/mL) | 75.1 | –

From ChEMBL document CHEMBL1144027, “Synthesis and antimycobacterial evaluation of newer 1-cyclopropyl-1,4-dihydro-6-fluoro-7-(substituted secondary amino)-8-methoxy-5-(sub)-4-oxoquinoline-3-carboxylic acids” (Bioorg Med Chem, 2008)
